Key:
Mus musculus [1] = assay: Compound was tested for percent cures (60-day survivors) in mice at 20 mg/kg; type: functional
Procedure, shortened: (§1)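 L1210 leukemia was passaged in donor CD2F1 mice. Each recipient mouse received 10⁵ cells. Drug was given ip in 100% DMSO once daily for 6 days, starting 24 h after implantation, at 5–20 mg/kg. Groups were 5–10 mice, with vehicle controls. %T/C = mean survival treated/control × 100, excluding cures. Cures = 60-day survivors. Body-weight change during therapy was taken as toxicity.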

[2] = Relative rate of decomposition is the rate of decomposition in the presence of 10 mMGSH/rate of decomposition in buffer alone; type: ADME
Procedure, shortened: (§2)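 Phenol red acidification (560 nm) was run in 1 mM potassium phosphate, pH 7.4, 37 °C, with 10 mM GSH added and 1 mM drug. Rates assumed 2 H⁺ released per mol during GSH-initiated decomposition. HCl calibration was done in the GSH-containing mixture. The relative rate is the GSH rate divided by the buffer-alone rate.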

[3] = Rate of decomposition in presence of 10 mM glutathione (GSH); type: ADME; procedure, shortened: as §2
[4] = Relative rate of decomposition is the rate of decomposition in the presence of 2% serum/rate of hydrolysis in buffer alone.; type: ADME
Procedure, shortened: (§3)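 Hydrolysis was followed by phenol red acidification (560 nm) at pH 7.4, 37 °C, in weak phosphate buffer containing 2% CD-1 mouse serum. Serum came from female CD-1 mice bled by cardiac puncture: blood from 3 mice was pooled, clotted 30 min at 37 °C, centrifuged, and kept on ice ≤6 h. HCl calibration was done in the serum mixture. The relative rate is the serum rate divided by the buffer rate.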

[5] = Relative rate of decomposition is the rate of decomposition of acyl compound to that of rate of decomposition of compound; type: ADME
Procedure, shortened: (§4)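 Decomposition was followed at 37 °C, pH 7.4, by phenol red (20 mg/L) acidification at 560 nm in 1 mM potassium phosphate. Drug was at 1 mM final, added from a DMSO stock. Rates were calculated as 3 H⁺ per mol for acyl compounds, calibrated with HCl standards. The relative rate is the acyl compound rate divided by the reference tris(sulfonyl) rate.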

[6] = Rate of decomposition in presence of CD-1 mouse serum; type: ADME; procedure, shortened: as §3
L1210 [7] = assay: Average percent change in body weight against L1210 leukemia in mice at 20 mg/kg; type: functional, Mus musculus
Procedure, shortened: (§5)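 L1210 leukemia, 10⁵ cells ip per recipient mouse (cells from ip passage in CD₂F₁ donors plus culture). Drug ip in 100% DMSO, ≤0.025 mL, once daily ×6 starting 24 h after implantation; groups of 5 mice (5–10 per group per footnote). Toxicity read-out: average percent change in body weight from onset to termination of therapy; vehicle-treated tumor-bearing controls included.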

[8] = Initial rate of decomposition (1 mM) in 1 mM potassium phosphate buffer; type: ADME; settings: 1000 µM; procedure, shortened: as §4
Mus musculus [9] = assay: Average survival time of treated/control mice X 100 was determined at 20 mg/kg; type: functional; procedure, shortened: as §1
Mus musculus [10] = assay: Compound was tested for percent cures (60-day survivors) in mice at 60 mg/kg; type: functional
L1210 [11] = assay: Average percent change in body weight against L1210 leukemia in mice at 60 mg/kg; type: functional, Mus musculus
L1210 [12] = assay: Average percent change in body weight against L1210 leukemia in mice at 10 mg/kg; type: functional, Mus musculus; procedure, shortened: as §5
Mus musculus [13] = assay: Compound was tested for percent cures (60-day survivors) in mice at 10 mg/kg; type: functional; procedure, shortened: as §1
Mus musculus [14] = assay: Average survival time of treated/control mice X 100 was determined at 10 mg/kg; type: functional; procedure, shortened: as §1
M109 [15] = assay: Optimal Antitumor Effect was expressed as % T/C against M109, sc leukemia in mice (i.v.) 30 mg/kg; type: functional, Mus musculus; settings: route intravenous
Procedure, shortened: (§6)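 M109 lung carcinoma implanted sc (fragments passaged in Balb/c mice); drug iv in 10% DMSO in saline, 0.01 mL/g, every third day ×4 starting day 1. Eight mice/group, ≥3 dose levels. Read-outs: %T/C from median survival, and T − C = difference in median days for treated vs untreated tumors to reach 1 g (1 mm³ = 1 mg).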

Mus musculus [16] = assay: Compound was tested for percent cures (60-day survivors) in mice at 7.5 mg/kg; type: functional; procedure, shortened: as §1
M109 [17] = assay: Optimal Antitumor Effect was expressed as % T/C against M109, ip leukemia in mice (i.p.) 60 mg/kg; type: functional, Mus musculus; settings: route intraperitoneal
Procedure, shortened: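 M109 lung carcinoma ip in Balb/c-passaged line; drug ip every third day ×4 from day 1, as fine suspension in 10% DMSO in carboxymethylcellulose with Tween 80 (0.5 mL). Eight mice/group, ≥3 dose levels. %T/C = median survival treated/control ×100; deaths before day 10 counted as toxic.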

B16 = assay: Optimal Antitumor Effect was expressed as T-C against B16 i.d. leukemia in mice (i.p.) 100 mg/kg; type: functional, Mus musculus; settings: route intraperitoneal
M109 [18] = assay: Optimal Antitumor Effect was expressed as T-C against M109, sc leukemia in mice (i.v.) 48 mg/kg; type: functional, Mus musculus; settings: route intravenous
M5076 [19] = assay: Optimal Antitumor Effect was expressed as % T/C against M5076, sc leukemia in mice (i.v.) 36 mg/kg; type: functional, Mus musculus; settings: route intravenous
Procedure, shortened: (§7)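 Second M5076 sc experiment in C57BL/6 mice: drug iv in 100% DMSO, fixed 10 μL, every other day ×5 from day 1; eight mice/group. Outputs: %T/C (median survival ratio) and T − C growth delay to 1 g tumor, treated minus control.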

M109 [20] = assay: Optimal Antitumor Effect was expressed as T-C against M109, sc leukemia in mice (i.v.) 30 mg/kg; type: functional, Mus musculus; settings: route intravenous; procedure, shortened: as §6
M109 [21] = assay: Optimal Antitumor Effect was expressed as % T/C against M109, sc leukemia in mice (i.v.) 32 mg/kg; type: functional, Mus musculus; settings: route intravenous
L1210 [22] = assay: Average percent change in body weight against L1210 leukemia in mice at 7.5 mg/kg; type: functional, Mus musculus; procedure, shortened: as §5
M5076 [23] = assay: Optimal Antitumor Effect was expressed as % T-C against M5076, sc leukemia in mice (i.v.) 36 mg/kg; type: functional, Mus musculus; settings: route intravenous; procedure, shortened: as §7
M109 [24] = assay: Optimal Antitumor Effect was expressed as % T/C against M109, sc leukemia in mice (i.v.) 60 mg/kg; type: functional, Mus musculus; settings: route intravenous; procedure, shortened: as §6
P388 = assay: Optimal Antitumor Effect was expressed as cures/total against P388, ip, leukemia in mice (i.p.) 200 mg/kg; 3/6; type: functional, Mus musculus; settings: route intraperitoneal
Mus musculus [25] = assay: Average survival time of treated/control mice X 100 was determined at 7.5 mg/kg; type: functional; procedure, shortened: as §1
M109 [26] = assay: Optimal Antitumor Effect was expressed as T-C against M109, sc leukemia in mice (i.v.) 60 mg/kg; type: functional, Mus musculus; settings: route intravenous; procedure, shortened: as §6
M5076 [27] = assay: Optimal Antitumor Effect was expressed as % T/C against M5076, sc leukemia in mice (i.v.) 20 mg/kg; type: functional, Mus musculus; settings: route intravenous
Procedure, shortened: (§8)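 M5076 reticulum cell sarcoma sc in C57BL/6 mice (fragment passage); drug iv in 10% DMSO in saline, 0.01 mL/g, every other day ×5 from day 1; eight mice/group. %T/C from median survival ratio; T − C = difference in median days for treated vs untreated tumors to reach 1 g.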

M5076 [28] = assay: Optimal Antitumor Effect was expressed as T-C against M5076, sc leukemia in mice (i.v.) 40 mg/kg; type: functional, Mus musculus; settings: route intravenous; procedure, shortened: as §8

CS(=O)(=O)N(CCCl)N(C(=O)c1ccccc1)S(C)(=O)=O
Cures (Mus musculus [1]): 20% | Relative rate of decomposition [2]: 223 | Rate of decomposition [3]: 227 (nM of drug) min-1 ml-1 | Relative rate of decomposition [4]: 7.7 | Relative rate of decomposition [5]: 0.11 | Rate of decomposition [6]: 7.86 (nM of drug) min-1 ml-1 | Body weight (L1210 [7]): -7.7% | Rate of decomposition [8]: 1.02 (nM of drug) min-1 ml-1 | T/C (Mus musculus [9]): 160%

CS(=O)(=O)N(CCCl)N(S(C)(=O)=O)S(C)(=O)=O
Cures (Mus musculus [10]): 100% | Relative rate of decomposition [5]: 1 | Body weight (L1210 [11]): -7.2% | Rate of decomposition [8]: 9.58 (nM of drug) min-1 ml-1

COCC(=O)N(N(CCCl)S(C)(=O)=O)S(C)(=O)=O
Body weight (L1210 [12]): -8.4% | Relative rate of decomposition [2]: 50.6 | Cures (Mus musculus [13]): 100% | Rate of decomposition [3]: 147 (nM of drug) min-1 ml-1 | Relative rate of decomposition [4]: 3 | Relative rate of decomposition [5]: 0.3 | Rate of decomposition [6]: 8.57 (nM of drug) min-1 ml-1 | Rate of decomposition [8]: 2.9 (nM of drug) min-1 ml-1

CCCC(=O)N(N(CCCl)S(C)(=O)=O)S(C)(=O)=O
T/C (Mus musculus [14]): 207% | Body weight (L1210 [12]): 0% | Cures (Mus musculus [13]): 20% | Rate of decomposition [3]: 10.3 (nM of drug) min-1 ml-1 | Rate of decomposition [6]: 0.34 (nM of drug) min-1 ml-1 | Rate of decomposition [8]: <= 0.1 (nM of drug) min-1 ml-1

CC(C)(C)C(=O)N(N(CCCl)S(C)(=O)=O)S(C)(=O)=O
Cures (Mus musculus [1]): 60% | Rate of decomposition [3]: 11 (nM of drug) min-1 ml-1 | Rate of decomposition [6]: 0.78 (nM of drug) min-1 ml-1 | Body weight (L1210 [7]): 0% | Rate of decomposition [8]: <= 0.1 (nM of drug) min-1 ml-1 | T/C (Mus musculus [9]): 302%

CC(=O)N(N(CCCl)S(C)(=O)=O)S(C)(=O)=O
T/C (M109 [15]): 128% | Cures (Mus musculus [16]): 80% | T/C (M109 [17]): 231% | T-C (B16): 12 days | Relative rate of decomposition [2]: 60.3 | T-C (M109 [18]): 14.5 days | Rate of decomposition [3]: 14.5 (nM of drug) min-1 ml-1 | T/C (M5076 [19]): 122% | T-C (M109 [20]): 10.5 days | T/C (M109 [21]): 136% | Relative rate of decomposition [4]: 3.7 | Body weight (L1210 [22]): 1% | Relative rate of decomposition [5]: 0.03 (nM of drug) min-1 ml-1 | T-C (M5076 [23]): 20.8 days | T/C (M109 [24]): 133% | Rate of decomposition [6]: 0.89 (nM of drug) min-1 ml-1 | Cures/total (P388): 3 | T/C (Mus musculus [25]): 341% | T-C (M109 [26]): 3 days | T/C (M5076 [27]): 156% | Rate of decomposition [8]: 0.24 (nM of drug) min-1 ml-1 | T-C (M5076 [28]): 18.3 days

CCC(=O)N(N(CCCl)S(C)(=O)=O)S(C)(=O)=O
T/C (Mus musculus [14]): 217% | Body weight (L1210 [12]): -6.4% | Cures (Mus musculus [13]): 90% | Rate of decomposition [3]: 12.8 (nM of drug) min-1 ml-1 | Rate of decomposition [6]: 0.45 (nM of drug) min-1 ml-1 | Rate of decomposition [8]: <= 0.1 (nM of drug) min-1 ml-1
